In assay [1] the target is β3α4β2α6β2 nAChR (Homo sapiens, UniProt P17787+P43681+Q15825). Briefly: Two-electrode voltage clamp in Xenopus oocytes, α6-containing concatemer. Format: cell-based. The gist of the method:
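α6-containing receptor expressed in Xenopus oocytes as a five-subunit human β3α4β2α6β2 concatemer cRNA. Voltage clamp at −60 mV, 24°C, in Ringer's (pH 7.2, 1 μM atropine). Test compound applied 12 s at varying concentrations, 181 s washout. Peak current and net charge referenced to same-cell 30 μM ACh controls and rescaled to ACh maximum from other experiments; ≥4 oocytes.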

Assay [2] has as its system C57BL/6J mice; β2 WT and KO mice. The experiment in a line: Locomotor activity. Format: in vivo. A digest of the protocol: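 Saline or test compound was given s.c. 15 min before mice entered photocell cages with two banks of eight beams. Beam interruptions were counted over 30 min. β2 WT and KO mice (8/group) received 0.5 mg/kg. For repeated dosing, mice (12/group) received saline or 0.01, 0.1, 0.5 or 1 mg/kg daily for 5 days, had 2 days without injection, and were challenged on day 8.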

In assay [3] the test system is C57BL/6J mice. Briefly: Tail-flick test. Conditions: 0.5 mg/kg s.c., 5-120 min. The assay is classed as in vivo. The gist of the method: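 Tail-flick test. A control latency (2–4 sec) was measured for each mouse before dosing, with a 10 sec maximum. Mice (n=6/group) received saline or test compound 0.5 mg/kg s.c. and were tested at 5, 10, 15, 30, 60 and 120 min. %MPE = ((test−control)/(10−control)) × 100.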

[4] abbreviates: β3α4β2α6β2, normalized to the maximum ACh responses.

Molecules are shown by their SMILES. Read-outs that look alike come from different tables or passages of the source.

β3α4β2α6β2 nAChR, sequence (P43681 29-627 limits assumed): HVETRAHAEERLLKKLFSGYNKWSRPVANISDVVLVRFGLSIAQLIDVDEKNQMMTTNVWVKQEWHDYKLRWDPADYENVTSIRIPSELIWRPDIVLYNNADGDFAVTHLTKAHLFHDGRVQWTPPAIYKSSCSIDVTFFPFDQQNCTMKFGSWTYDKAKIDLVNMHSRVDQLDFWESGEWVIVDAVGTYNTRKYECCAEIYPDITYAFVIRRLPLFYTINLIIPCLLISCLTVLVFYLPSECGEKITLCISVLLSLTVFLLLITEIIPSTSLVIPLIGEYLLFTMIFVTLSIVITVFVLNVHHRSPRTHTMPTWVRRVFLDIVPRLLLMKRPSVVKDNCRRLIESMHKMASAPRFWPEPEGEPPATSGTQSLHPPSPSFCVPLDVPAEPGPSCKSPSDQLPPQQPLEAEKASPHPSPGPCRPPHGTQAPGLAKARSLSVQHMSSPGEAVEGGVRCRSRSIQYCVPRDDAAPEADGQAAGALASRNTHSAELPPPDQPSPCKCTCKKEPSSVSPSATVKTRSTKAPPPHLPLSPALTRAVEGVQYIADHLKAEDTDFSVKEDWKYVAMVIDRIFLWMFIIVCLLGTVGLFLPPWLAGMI
β3α4β2α6β2 nAChR, sequence (P17787 26-502): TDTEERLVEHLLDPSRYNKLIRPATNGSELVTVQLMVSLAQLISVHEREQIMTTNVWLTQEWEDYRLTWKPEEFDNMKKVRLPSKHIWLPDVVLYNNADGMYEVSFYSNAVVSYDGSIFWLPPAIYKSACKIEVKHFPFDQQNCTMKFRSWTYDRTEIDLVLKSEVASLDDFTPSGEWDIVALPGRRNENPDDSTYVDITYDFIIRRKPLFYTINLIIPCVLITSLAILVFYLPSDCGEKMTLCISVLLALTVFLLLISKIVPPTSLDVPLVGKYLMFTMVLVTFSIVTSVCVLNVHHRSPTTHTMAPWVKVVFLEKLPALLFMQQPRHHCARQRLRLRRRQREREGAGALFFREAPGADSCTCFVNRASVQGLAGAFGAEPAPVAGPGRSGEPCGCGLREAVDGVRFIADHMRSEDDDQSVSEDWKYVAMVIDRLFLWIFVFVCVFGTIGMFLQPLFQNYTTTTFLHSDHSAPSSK
β3α4β2α6β2 nAChR, sequence (Q15825 26-494): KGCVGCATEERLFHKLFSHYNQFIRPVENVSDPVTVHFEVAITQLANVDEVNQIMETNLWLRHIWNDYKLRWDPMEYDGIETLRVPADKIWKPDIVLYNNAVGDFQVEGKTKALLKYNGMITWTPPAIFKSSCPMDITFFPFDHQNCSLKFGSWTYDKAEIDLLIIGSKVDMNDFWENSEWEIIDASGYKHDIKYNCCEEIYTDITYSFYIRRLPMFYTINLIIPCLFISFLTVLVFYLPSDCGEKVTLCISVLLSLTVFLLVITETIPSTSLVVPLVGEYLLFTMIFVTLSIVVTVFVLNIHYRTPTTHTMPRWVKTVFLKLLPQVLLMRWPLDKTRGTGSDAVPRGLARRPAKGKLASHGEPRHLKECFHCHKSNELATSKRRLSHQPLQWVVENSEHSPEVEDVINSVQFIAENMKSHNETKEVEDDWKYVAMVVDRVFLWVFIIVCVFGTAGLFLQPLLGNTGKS
β3α4β2α6β2 nAChR, sequence (P17787 26-502): as the sequence (P17787 26-502) above

For `Ic1cncc(OC[C@@H]2CCN2)c1` [5IA, 5-Iodo-A-85380], in assay [1] (read-out: Net Charge EC50, β3α4β2α6β2), the half-maximal effective concentration (EC50) was found to be 19 ± 0.4 nM. Moreover, the half-maximal effective concentration (EC50) in assay [1] (read-out: Peak Currents EC50, β3α4β2α6β2) was determined as 11 ± 0.01 nM. Also, the “Efficacy (in words)” value in assay [1] (α6-containing subtypes) was “intermediate efficacy”. In assay [1] (setting [4]), the “Net Charge Imax” value came out at 0.76 ± 0.01 and the “Peak Currents Imax” value turned out to be 0.78 ± 0.1. Besides, in assay [2] (C57BL/6J mice, 0.01 mg/kg s.c. for 5 days, vs vehicle), the “Locomotion after repeated injection, low dose (in words)” value was “stimulant effects on locomotion at days 3 and 5”. The “Locomotion after repeated injection, higher doses (in words)” value in assay [2] (C57BL/6J mice, 0.5 and 1 mg/kg s.c. for 5 days, days 1 and 2, vs vehicle) is “depressive effects at higher doses (0.5 and 1 mg/kg)”. The “Tolerance to locomotor depressant effects (in words)” value in assay [2] (C57BL/6J mice, repeated injection of higher doses) is given as “Tolerance to the depressant effects of higher doses of 5IA developed progressively after day 2”. In addition, the “Attenuation of locomotion in β2 WT vs KO mice (in words)” value in assay [2] (β2 WT and KO mice, 0.5 mg/kg s.c.) was “this effect was only observed in β2 WT mice and not in β2 KO mice”. Also, the “Effect on acute thermal antinociception, tail-flick test (in words)” value in assay [3] is on record as “no significant effect of 5IA on acute thermal antinociception in the hot plate or tail-flick test”.

The values are drawn from article PMC9817006 (Journal of psychopharmacology (Oxford, England), 2022).
